The source made the active and inactive calls. No cut-off for these calls is given here.

Data on seven compounds can be found in ChEMBL document CHEMBL5550192, “Discovery of first-in-class PROTACs targeting maternal embryonic leucine zipper kinase (MELK) for the treatment of Burkitt lymphoma” (RSC Med Chem, 2024).

Data set [1] deals with T1, Protein cereblon/Maternal embryonic leucine zipper kinase (Homo sapiens, UniProt Q14680+Q96SW2). The experiment in a line: PROTAC activity at CRBN/MELK in human Ramos cells assessed as induction of MELK degradation by immunoblot analysis. Format: cell-based. The method in brief:
(§1)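 Ramos cells in 12-well plates (1 mL medium) treated with compound at various concentrations. Lysed in 2X SDS sample buffer and boiled 15 min. Proteins resolved on 10% SDS-PAGE and transferred to PVDF. Probed with MELK, mTOR or p-mTOR antibodies, with β-actin/β-tubulin as loading controls. ECL detection, band densitometry, DC50 from nonlinear regression.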
Target sequence in this assay (Q14680 whole entry): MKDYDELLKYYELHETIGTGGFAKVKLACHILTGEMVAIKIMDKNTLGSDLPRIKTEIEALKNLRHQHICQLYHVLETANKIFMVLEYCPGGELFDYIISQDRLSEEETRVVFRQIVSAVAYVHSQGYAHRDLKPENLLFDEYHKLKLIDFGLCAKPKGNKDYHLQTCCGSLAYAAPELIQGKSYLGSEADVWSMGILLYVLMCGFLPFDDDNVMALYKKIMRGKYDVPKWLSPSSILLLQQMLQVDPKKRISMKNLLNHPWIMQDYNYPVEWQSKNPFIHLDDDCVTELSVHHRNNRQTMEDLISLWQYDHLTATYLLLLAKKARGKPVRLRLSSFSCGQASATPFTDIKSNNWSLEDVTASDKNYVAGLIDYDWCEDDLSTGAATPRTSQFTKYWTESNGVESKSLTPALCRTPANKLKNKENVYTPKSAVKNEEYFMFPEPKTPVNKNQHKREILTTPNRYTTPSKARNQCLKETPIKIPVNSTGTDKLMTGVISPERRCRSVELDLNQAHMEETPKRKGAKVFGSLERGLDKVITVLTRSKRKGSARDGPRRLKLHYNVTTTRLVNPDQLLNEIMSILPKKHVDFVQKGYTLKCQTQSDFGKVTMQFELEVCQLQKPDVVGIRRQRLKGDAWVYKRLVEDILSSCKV
Target sequence in this assay (Q96SW2 whole entry): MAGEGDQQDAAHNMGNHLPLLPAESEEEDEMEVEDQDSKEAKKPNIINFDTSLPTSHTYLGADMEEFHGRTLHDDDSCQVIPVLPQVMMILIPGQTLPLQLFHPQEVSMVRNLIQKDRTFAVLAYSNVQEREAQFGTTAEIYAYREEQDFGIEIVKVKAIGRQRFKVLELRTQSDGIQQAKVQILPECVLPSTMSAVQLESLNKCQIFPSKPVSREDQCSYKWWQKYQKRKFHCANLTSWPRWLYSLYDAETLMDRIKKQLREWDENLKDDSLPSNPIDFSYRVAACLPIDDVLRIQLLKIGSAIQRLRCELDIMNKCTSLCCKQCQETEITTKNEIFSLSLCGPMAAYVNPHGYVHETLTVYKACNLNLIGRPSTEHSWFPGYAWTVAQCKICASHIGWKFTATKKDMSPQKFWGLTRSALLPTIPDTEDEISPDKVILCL
A general note: A western blot detects proteins with antibodies after separation by electrophoresis.

Data set [2] has as its target T1, Protein cereblon/Maternal embryonic leucine zipper kinase. The experiment in a line: PROTAC activity at CRBN/MELK in human Ramos cells assessed as residual activity at 5 uM measured after 48 hrs by immunoblot analysis relative to control. Format: cell-based.
Target sequence in this assay (Q14680 whole entry, looked up): as the sequence (Q14680 whole entry) above
Target sequence in this assay (Q96SW2 whole entry, looked up): as the sequence (Q96SW2 whole entry) above
The nature of data set [3]: Selectivity ratio of CC50 for human MDA-MB-231 cells to IC50 for human Ramos cells.
In data set [4] the test system is Ramos. Nature of the data set: Cytotoxicity against human Ramos cells assessed as inhibition of cell growth measured after 72 to 96 hrs by CCK-8 method. Format: functional, cell-based. The method in brief:
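Ramos grown in RPMI 1640 with 10% FBS, 1% pen-strep, 1% NEAA and 50 μM 2-mercaptoethanol at 37°C, 5% CO₂. Plated at 3000 cells/well with compound diluted in medium from DMSO stock. Incubated 72–96 h, then CCK-8 added for 4 h. Absorbance read at 450 nm, normalized to DMSO-treated cells. EC50 from nonlinear regression.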

A further data set has as its system MDA-MB-231. Nature of the data set: Cytotoxicity against human MDA-MB-231 cells assessed as inhibition of cell growth measured after 72 to 96 hrs by CCK-8 method. Format: functional. The following applies: time 72-96 hrs. The method in brief: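 MDA-MB-231 grown in DMEM with 10% FBS, 1% pen-strep, 1% NEAA and 50 μM 2-mercaptoethanol at 37°C, 5% CO₂. Plated at 3000 cells/well with compound diluted in medium from DMSO stock. Incubated 72–96 h, then CCK-8 added for 4 h. Absorbance read at 450 nm, normalized to DMSO-treated cells. EC50 from nonlinear regression.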

The target in data set [5] is T1, Protein cereblon/Maternal embryonic leucine zipper kinase. The experiment in a line: PROTAC activity at CRBN/MELK in human Ramos cells assessed as inhibition of mTOR phosphorylation measured after 24 hrs Western blot analysis. Format: cell-based. The method in brief:
as §1
Target sequence in this assay (Q14680 whole entry): as the sequence (Q14680 whole entry) above
Target sequence in this assay (Q96SW2 whole entry): as the sequence (Q96SW2 whole entry) above

In data set [6] the test system is Ramos. The experiment in a line: Induction of apoptosis in human Ramos cells assessed as early apoptotic cells at 20 uM measured after 24 hrs by Annexin V-FITC and propidium iodide staining based flow cytometry analysis (reference value: 9.69%). Format: functional. The method in brief:
(§2)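 Ramos cells, 1×10^6 per well in 6-well plates, treated with compound or DMSO for 24 h. Washed in cold PBS, resuspended in Annexin V binding buffer, stained with Annexin V-FITC and propidium iodide. Populations quantified by flow cytometry.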

The subject of data set [7] is Ramos. The experiment in a line: Induction of apoptosis in human Ramos cells assessed as viable cells at 20 uM measured after 24 hrs by Annexin V-FITC and propidium iodide staining based flow cytometry analysis (reference value: 84.9%). Format: functional. The following applies: read-out: Activity. The method in brief:
as §2

Data set [8] deals with Ramos. The experiment in a line: Induction of apoptosis in human Ramos cells at 20 uM measured after 24 hrs by calcein-AM/propidium iodide staining based fluorescence microscopic analysis. Format: functional, cell-based. The method in brief:
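Ramos cells, 2×10^5 per well in 12-well plates, exposed to compound or DMSO for 24 h. Washed in cold PBS, then stained with calcein-AM/propidium iodide working solution for 30 min at 37°C in the dark. Examined by fluorescence microscopy.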

Data set [9] deals with T1, Protein cereblon/Maternal embryonic leucine zipper kinase. Nature of the data set: PROTAC activity at CRBN/MELK in human Ramos cells assessed as degradation of MELK at 20 uM pretreated with MG132 followed by compound addition and measured after 24 hrs by immunoblot analysis. Format: cell-based.
Target sequence in this assay (Q14680 whole entry, looked up): as the sequence (Q14680 whole entry) above
Target sequence in this assay (Q96SW2 whole entry, looked up): as the sequence (Q96SW2 whole entry) above
Data set [10] deals with Ramos. Nature of the data set: Upregulation of MELK mRNA level in human Ramos cells at 20 uM incubated for 24 hrs by qPCR analysis. Format: functional, cell-based. The method in brief: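 Ramos cells in 6-well plates exposed to 20 μM compound or DMSO for 24 h. MELK mRNA measured by qPCR with MELK-specific primers. Relative expression by the 2^-ΔΔCt method, normalized to 18S mRNA (actin also stated as internal control). Run in triplicate.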

The target of data set [11] is T1, Protein cereblon/Maternal embryonic leucine zipper kinase. Nature of the data set: PROTAC activity at CRBN/MELK in human Ramos cells assessed as degradation of MELK at 20 uM pretreated with MLN4924 followed by compound addition and measured after 24 hrs by immunoblot analysis. Format: cell-based.
Target sequence in this assay (Q14680 whole entry, looked up): as the sequence (Q14680 whole entry) above
Target sequence in this assay (Q96SW2 whole entry, looked up): as the sequence (Q96SW2 whole entry) above
The target is the same in data set [12]. The experiment in a line: PROTAC activity at CRBN/MELK in human Ramos cells assessed as inhibition of mTOR phosphorylation at upto 64 uM measured after 24 hrs Western blot analysis. Format: cell-based. The method in brief: as §1
Target sequence in this assay (Q14680 whole entry, looked up): as the sequence (Q14680 whole entry) above
Target sequence in this assay (Q96SW2 whole entry, looked up): as the sequence (Q96SW2 whole entry) above
The next data set relates to DOHH-2. Nature of the data set: Upregulation of MELK mRNA level in human DOHH-2 cells at 20 uM incubated for 24 hrs by qPCR analysis. Format: functional, cell-based.
A further data set concerns HUVEC. The experiment in a line: Cytotoxicity against human HUVEC cells at 4 uM measured after 24 hrs by tube formation assay. Format: toxicity, cell-based. In short, it runs like this:
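HUVEC, 3×10^4 cells/well, seeded on Matrigel-coated wells (Matrigel set 4 h at 37°C) in medium containing compound. Tubes imaged by optical microscopy and quantified by image analysis. Three independent experiments.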

Data set [13] relates to Ramos. Nature of the data set: Induction of apoptosis in human Ramos cells assessed as necrotic cells at 20 uM measured after 24 hrs by Annexin V-FITC and propidium iodide staining based flow cytometry analysis (reference value: 0.34%). Format: functional. The method in brief:
as §2

The target in data set [14] is T1, Protein cereblon/Maternal embryonic leucine zipper kinase. Nature of the data set: PROTAC activity at CRBN/MELK in human Ramos cells assessed as degradation of MELK by measuring half life at 20 uM measured for 48 hrs by Western blot analysis. Format: cell-based.
Target sequence in this assay (Q14680 whole entry, looked up): as the sequence (Q14680 whole entry) above
Target sequence in this assay (Q96SW2 whole entry, looked up): as the sequence (Q96SW2 whole entry) above
Data set [15] relates to Ramos. Nature of the data set: Induction of cell cycle arrest in human Ramos cells assessed as accumulation of cells at G2/M phase at 10 uM measured after 24 hrs by propidium iodide staining based flow cytometry analysis. Format: functional. The method in brief: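 Ramos cells exposed to compound or DMSO for 24 h, washed in cold PBS and fixed overnight in 70% ethanol. Stained with propidium iodide for 30 min at 37°C in the dark. Cell-cycle phase distribution determined by flow cytometry.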

The target of data set [16] is T1, Protein cereblon/Maternal embryonic leucine zipper kinase. Nature of the data set: PROTAC activity at CRBN/MELK in human Ramos cells assessed as induction of MELK degradation by immunoblot analysis relative to control. Format: cell-based. In short, it runs like this: as §1
Target sequence in this assay (Q14680 whole entry, looked up): as the sequence (Q14680 whole entry) above
Target sequence in this assay (Q96SW2 whole entry, looked up): as the sequence (Q96SW2 whole entry) above
The test system of data set [17] is Ramos. Nature of the data set: Induction of apoptosis in human Ramos cells assessed as late apoptotic cells at 20 uM measured after 24 hrs by Annexin V-FITC and propidium iodide staining based flow cytometry analysis (reference value: 5.05%). Format: functional. In short, it runs like this:
as §2
Background: In flow cytometry, cells or beads pass a laser one at a time.

As a reminder, the DC50 is the concentration at which degradation of the target reaches its halfway point. As to `CC(C)COc1cnccc1-c1cnn(-c2ccc(N3CCN(Cc4cn(CCCCCCCNc5ccc6c(c5)C(=O)N(C5CCC(=O)NC5=O)C6=O)nn4)CC3)cc2)c1` (centres undefined), the DC50 in data set [1] was below 5 µM. Besides, the Activity in [2] amounted to 37.7%.

In general, IC50 refers to the midpoint of a concentration-inhibition curve. The term CC50 denotes the concentration giving 50% cytotoxicity. On to `COc1cc(-c2cn[nH]c2)ccc1C(=O)Nc1ccc2c(c1)CCNCC2`, for which the “Ratio CC50/IC50” value in [3] is 0.9. Also, the IC50 in the data set on Ramos [4] was 9.1 µM. Moreover, in the data set on MDA-MB-231, the cytotoxic concentration (CC50) was found to be 7.9 µM.

In general, EC50 refers to the concentration at which the effect is half-maximal. Usually Emax stands for the greatest response seen or fitted, relative to the assay's reference. For `CC(C)COc1cnccc1-c1cnn(-c2ccc(N3CCN(Cc4cn(CCOCCOCCNc5ccc6c(c5)C(=O)N(C5CCC(=O)NC5=O)C6=O)nn4)CC3)cc2)c1` (centres undefined), the figures for the EC50 (in data set [5]; with Ramos [4]) were 2.3 µM and 1.8 µM, respectively. Further, the Activity was 42.1% with Ramos [6]; 14.3% in [2]; “Non-Toxic” with HUVEC; 0.25% in the data set with Ramos [13]; 12.8% in the data set with Ramos [17]. In addition, the viability at 20 µM with Ramos [7] was determined as 44.9%. Further, the DC50 in data set [1] came to 2.1 µM. For the same compound, the outcome (in the data set on Ramos [8]; in the data set on Ramos [10]; in [12]; in the data set with DOHH-2; in the data set on Ramos [15]) was Active. Moreover, the outcome in [9] and in data set [11] was inactive. For the same compound, the “Ratio CC50/IC50” value in data set [3] amounted to 7.6. Besides, the T1/2 in data set [14] is below 3 h. For the same compound, in the data set with MDA-MB-231, the CC50 was determined as 13.8 µM. The Emax in data set [16] was determined as 91.6%.

`CN1CCN(c2ccc(-n3cc(-c4ccncc4OCC4CCNCC4)cn3)cc2)CC1`: the “Ratio CC50/IC50” value in [3] turned out to be 0.7. Moreover, the IC50 with Ramos [4] is 3.4 µM. Further, the CC50 in the data set on MDA-MB-231 turned out to be 2.3 µM.

Regarding `CC(C)COc1cnccc1-c1cnn(-c2ccc(N3CCN(Cc4cn(CCOCCOCCOCCNc5ccc6c(c5)C(=O)N(C5CCC(=O)NC5=O)C6=O)nn4)CC3)cc2)c1` (centres undefined), in [1], the DC50 is below 5 µM. Besides, the Activity in [2] was determined as 49.6%.

Turning to `CC(C)COc1cnccc1-c1cnn(-c2ccc(N3CCN(Cc4cn(CCOCCNc5ccc6c(c5)C(=O)N(C5CCC(=O)NC5=O)C6=O)nn4)CC3)cc2)c1` (centres undefined), the DC50 in data set [1] was below 5 µM. Further, in data set [2], the Activity came to 49.3%.

Turning to `CC(C)COc1cnccc1-c1cnn(-c2ccc(N3CCN(Cc4cn(CCOCCOCCOCCOCCNc5ccc6c(c5)C(=O)N(C5CCC(=O)NC5=O)C6=O)nn4)CC3)cc2)c1` (centres undefined), the DC50 in data set [1] was below 5 µM. For the same compound, the Activity in data set [2] came to 42.7%.
